This is a sample that favours compounds with a hit; in the whole collection about 3.6% have one here.
HIF act: HIF pathway transcriptional activation; hit rate 0.32% among 300,000; activation, % at 7.5 µM (by protocol); U2OS HRE-luciferase reporter, luminescence; normalized: DMSO 0%, desferrioxamine 100%;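 active = mean activation of at least 10% of the iron chelator positive control signal, with at least half of replicates also reaching 10%; inconclusive = mean and replicate majority disagree about reaching 10%; inactive = mean and most replicates under 10%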
CSC inhib: cancer stem cell inhibition | cancer stem cell-like cells viability, luminescence | inhibition, % at 7.5 µM | hit rate 1.1% among 300,000 | AID 2717; in the data active = inhibition above about 75%; inconclusive = no clear call, values can overlap the other calls; tested in HMLE shEcad cells
PfHsp90 yeast 2: reduces growth (ATP signal) of yeast expressing P. falciparum Hsp90. S. cerevisiae expressing PfHsp90, BacTiter-Glo ATP, 48 h; yeast lacking PDR1 and PDR3 efflux regulators. inhibition, % at 9.4 µM. hit rate 0.32% among 310,000. AID 504621;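 active = every replicate shows inhibition above about 80%, whatever the replicate mean, limit read from the data; inconclusive = mean inhibition reaches the set limit but some replicate falls short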;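 note: 0% = DMSO neutral controls and 100% = 20 µM radicicol positive controls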
T cruzi inh: blocks replication of Trypanosoma cruzi; T. cruzi beta-gal in NIH3T3, luminescence, 90 h; inhibition, % (no concentration beside the values); hit rate 1.4% among 300,000; AID 1885;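 active = mean inhibition across valid replicates above about 55%, limit read from the data; inconclusive = mean below that limit but half or more replicates reach it; inactive = mean below it, under half of replicates reach it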;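 note: signal also drops with host cell toxicity which is not excluded here; 0% = plate median of DMSO wells and 100% = zero luminescence signal; higher percent means less beta-gal luminescence so fewer parasites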
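Test system: β-gal T. cruzi (Tulahuen C4) inside NIH/3T3 cells / Quantity: 5,000 cells/well / Measured by: luminescence from GalScreen with 0.05% NP40, read after 60 min / Medium: DMEM plus 2% FBS / Measure: parasite load inhibition, % / Reagent: Tulahuen C4 trypomastigotes, 5000/well / Schedule: co-culture of at least 90 h after 3 h attachment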
Beta cell apopt: beta cell apoptosis inhibition | hit rate 0.8% among 300,000 | protection from apoptosis, % (no concentration beside the values) | INS-1E cytokine-induced death, ATP luminescence, 48 h; percent of positive-control rescue, neutral wells zero;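 active = Every replicate reaches about 75%, or at least half do and their mean reaches it too, limit read from the data; inconclusive = At least half of replicates reach the limit but their mean does not; inactive = Under half of replicates reach the limit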;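 note: 0% = cytokine-treated negative control wells and 100% = positive control rescue; higher means more ATP so stronger rescue from cytokine killing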
SKKanGAS inh: inhibitors of SKKanGAS S. pyogenes growth in kanamycin (SK-promoter or general growth effect); AID 1662; hit rate 1.3% among 300,000; inhibition, % at 7.5 µM; BacTiter-Glo, 6 h;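 active = mean replicate score, as percent of positive control median, at least 50; inconclusive = mean below 50 but one replicate at or above 50; inactive = mean and every replicate below 50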;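 note: strain carries kanamycin resistance gene driven by streptokinase promoter and grows in 40 µg/ml kanamycin; loss of luminescence reflects streptokinase promoter inhibition or plain growth inhibition; 0% = median of DMSO wells and 100% = positive control at its reference dose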
An asterisk follows results filed as active; ? = inconclusive; nt = no result shown.

SMILES	HIF act	CSC inhib	PfHsp90 yeast 2	T cruzi inh	Beta cell apopt	SKKanGAS inh
O=c1c2ccccc2c(C=Nc2ccc(O)cc2)c(O)n1Cc1ccccc1	3	22	-16	44	7	67*
COc1cc2c(-c3ccccc3)c(C)oc2cc1/C=N/NC(N)=S	-3	13	-14	89*	5	-4
COc1ccc(-c2cn3nc(SCC(=O)NCC4CCCO4)ccc3n2)cc1 (centres undefined)	19*	6	-8	0	2	2
CC[C@]12c3[nH]c4cc(CCC(=O)N(C)C)ccc4c3CCN1C(=O)[C@@H](CC(=O)NCc1ccco1)C[C@@H]2C(=O)N1CCN(C(=O)C2CC2)CC1	nt	nt	2	nt	nt	nt
N#CC(C#N)=C(Nc1ccc(F)cc1)SCc1cccc(F)c1	0	58	12	-34	102*	11
CN1CCC(OC(=O)c2ccccc2)CC1	0	16	12	60*	-2	-5
O=S(=O)(Nc1nc2ccccc2nc1N1CCN(c2ccccn2)CC1)c1ccc(Cl)cc1	nt	nt	104*	nt	nt	nt
COc1ccc2cc1Oc1ccc(cc1)CC1c3c(cc(OC)c4c3Oc3cc5c(cc3O4)CCNC5C2)CCN1C (centres undefined)	-1	-3	nt	66*	nt	17
COCc1cc(=O)c2ccccc2o1	nt	nt	4	nt	0	nt
COc1cc(C(=O)NC(C)c2ccc3ccccc3c2)cc(Cl)c1O (centres undefined)	0	1	-25	-5	-8	14
CN(Cc1ccccc1F)C(=O)CCNC(=O)c1ccc(C(C)(C)C)cc1	nt	nt	-39	nt	5	nt
Cc1ccc2c(c1)N(C)/C(=C/c1cccc[n+]1CCO)S2	1	7	-4	?	98*	1
Cc1ccc(N=N/C(=C\O)C(=O)c2ccc(Cl)cc2)cc1	1	17	107*	-13	nt	?
CCN(C(=O)C(C)Sc1ccc(S(=O)(=O)N2CCOCC2)cn1)c1ccccc1 (centres undefined)	nt	-8	1	nt	-2	nt
COc1cc(/C=C/C(=O)Nc2cccc(S(=O)(=O)NC3=NCCCCC3)c2)ccc1OCC#N	0	20	37	-10	1	1
Cc1ccc(CNc2nc(-c3cccs3)nc3ccccc23)cc1	0	92*	-7	34	6	29
CCOc1ccc(N/C(C)=C/C(=O)c2ccc(C)o2)cc1	0	-5	57	60*	1	-1
Nc1ccc(-c2cc(-c3ccc(N)cc3)nc(-c3ccccc3)n2)cc1	0	-1	2	8	-2	3
O=C(NCCc1nccs1)C1CCC(=O)N(Cc2cccc(C(F)(F)F)c2)C1 (centres undefined)	0	-10	-3	0	0	-2
COc1ccc(C(CC(=O)N2CCCC(C)C2)c2c(OC)cc(OC)c3c(-c4ccccc4)cc(=O)oc23)cc1 (centres undefined)	0	6	-29	30	1	67*
C=CCNc1nc(-c2ccccn2)nnc1-c1ccccc1	110*	-13	49	69*	4	6
CC1Cc2ccccc2N1C(=S)NC(=O)c1ccc(Cl)cc1Cl (centres undefined)	1	20	-5	-6	14	61*
COc1cc(C(=O)NC2CCCCC2)ccc1OCc1ccc(Cl)cc1Cl	0	7	-14	33	-1	7
O=C(N/N=C/c1ccccn1)c1ccc(Cl)c(Cl)c1	7	25	-4	37	18	53*
CC1CCN(C(=O)COC(=O)CCCN2C(=O)c3cccc4cccc(c34)C2=O)CC1	0	nt	2	-3	-6	14
SMILES	HIF act	CSC inhib	PfHsp90 yeast 2	T cruzi inh	Beta cell apopt	SKKanGAS inh
CCN(C1CCCCC1)S(=O)(=O)c1cc2c3c(c1)CCN3C(=O)CC2	1	3	nt	-5	-2	2
CSc1nnc(-c2ccc(NC(=O)CCc3ccccc3)cc2)n1C	0	1	-22	-8	-2	-2
O=C(Cc1ccccc1)NNS(=O)(=O)c1ccc(F)cc1	0	-10	-7	-25	-1	3
Fc1ccc2cnc(-c3ccccc3)c(-c3cccc(C(F)(F)F)c3)c2c1	nt	25	-5	nt	-5	nt
CN1CCN(S(=O)(=O)c2cccc(C(=O)Nc3sc4c(c3-c3nc5ccccc5[nH]3)CCCC4)c2)CC1	1	nt	-16	58*	4	29
CCN(CC)C(=O)[C@H]1C[C@H](CC(=O)NC(C)(C)C)C(=O)N2CCc3c([nH]c4ccc(Cl)cc34)[C@]12C	nt	nt	-1	nt	nt	nt
Cc1cc(N/N=C/c2cccc(Cl)c2)nc(-n2nc(C)cc2C)n1	0	20	-34	33	103*	104*
Cc1ccc(S(=O)(=O)N2CCN(C(C)CC(=O)O)CC2)cc1 (centres undefined)	0	6	11	4	1	-5
CCNc1ccc(S(=O)(=O)NCCN(C)C)cc1[N+](=O)[O-]	0	-4	-3	16	-1	-3
CS(=O)(=O)c1nc(-c2ccc(F)cc2)cc(C(F)(F)F)n1	-2	nt	9	?	nt	0
CC(C)Nc1nc(NC(C)C)nc(N(C)N)n1	0	-4	13	1	-4	56*
COc1ccc(-c2cc(N)n(S(=O)(=O)c3c(F)c(F)c(F)c(F)c3F)n2)cc1OC	2	42	-11	22	93*	29
Cc1ccc(-c2nc3c(c(=O)[nH]c(=O)n3CC(C)C)n2CC(C)C)cc1[N+](=O)[O-]	-1	-11	11	58*	14	11
CCCSc1ccc(C(=O)Nc2ccc(Cl)cc2)cn1	4	-24	4	3	1	-3
CCCOc1ccc(C(=O)NNC(=S)NC(=O)c2ccccc2)cc1	1	47	25	19	28	107*
CC[C@]12c3[nH]c4cc(-c5ccco5)ccc4c3CCN1C(=O)[C@@H](CC(=O)NCc1ccc(OC)c(OC)c1)C[C@@H]2C(=O)N1CCN(C(=O)c2ccco2)CC1	nt	nt	3	nt	nt	nt
CCC(=O)Nc1ccc(NC(=S)NC(=O)/C=C/c2ccco2)cc1	-2	-6	-19	-2	-13	2
CCCc1nnc(NC(=O)c2c(O)c3cccc4c3n(c2=O)CCC4)s1	0	29	nt	-18	5	87*
COCCCNC(=O)Cn1cnc2sc(C)c(S(=O)(=O)N3CC(C)CC(C)C3)c2c1=O (centres undefined)	0	-9	-21	-12	0	-2
CCCCn1c(O)c(N=NC(=O)c2ccccc2NS(=O)(=O)c2cccs2)c2ccccc21	0	-20	-14	-3	3	71*
Cc1cc(C)c2c(N=NN3CCCCC3)[nH]nc2n1	3	-1	110*	14	nt	4
CC(C)c1cc(C(=O)N2CCCC(N3CCN(c4ccc(F)cc4)CC3)C2)no1 (centres undefined)	-1	7	10	3	4	-3

Assay outcomes deposited in PubChem BioAssay by Broad Institute.
